From PubChem
Sampled rows, rich in hits. Any-hit rate of the full collection: about 1.9%.
ADAM17 inh: inhibits human ADAM17; P78536; recombinant ADAM17, EDANS/DABCYL FRET peptide cleavage; inhibition, % at 6.95 µM; hit rate 0.83% among 370,000; AID 720648;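 active = inhibition above the mean of compounds lying between control limits plus 3 SD, set per campaign, cut at about 8.5% in these data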;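 note: 0% = DMSO-only wells as the low control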
SENP1 FRET inh: inhibitors of human SENP1 SUMO protease catalytic domain; hit rate 0.21% among 360,000; AID 624204; recombinant SENP1 catalytic domain, CyPet-SUMO1-YPet FRET cleavage; inhibition, % at 10 µM;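 active = inhibition at least 30% at 10 µM, raw YFP signal under a set limit, fluorescence ratio 0.5 to 1.5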;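 note: 0% = enzyme with DMSO and 100% = no enzyme wells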
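Assay system: hSENP1 catalytic domain, recombinant. Amount: SENP1 enzyme, 20 pM final. Schedule: 50 min reaction, RT, dark. Technique: FRET, CFP and YFP emission. Control set: no-enzyme wells low, DMSO-plus-enzyme wells high control.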
FAS TE block: blocks the thioesterase domain of human fatty acid synthase; recombinant FAS-TE, OMFH fluorogenic substrate, fluorescence endpoint; inhibition, % at 15 µM; hit rate 0.67% among 360,000;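 active = compounds whose normalised, plate-corrected inhibition of enzyme fluorescence in the single-dose primary screen is 50% or more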;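 note: 0% = DMSO with enzyme and 100% = substrate without enzyme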
ADAM10 inh: ADAM10 inhibition, QFRET primary screen. inhibition, % at 7 µM. recombinant ADAM10, EDANS/DABCYL FRET peptide cleavage, 3 h. hit rate 0.62% among 370,000;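 active = inhibition above a per-campaign cutoff equal to the mean of compounds falling between control-based bounds plus 3 SD, cut at about 20% in these data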;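 note: 0% = DMSO wells while the 100% control is not disclosed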
ADAM10 confirm: confirmation of inhibitors of human ADAM10; hit rate 1% among 2,100; ADAM10 QFRET peptide cleavage, EDANS fluorescence; AID 743208; inhibition, % at 6.95 µM; shares compounds with ADAM10 inh;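 active = inhibition above about 20% chosen separately for each screening run, limit read from the data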;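 note: 0% = DMSO wells and 100% = marimastat wells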
ADAM17 counter: inhibits human ADAM17 in ADAM10 exosite counter-screen; hit rate 0.5% among 2,100; ADAM17 QFRET peptide cleavage, EDANS fluorescence; shares compounds with ADAM10 inh; inhibition, % at 6.95 µM;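 active = mean triplicate inhibition above the solvent-only control wells' mean plus 3 SD, cut at about 12% in these data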;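 note: 0% = DMSO wells and 100% = marimastat wells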
ADAM10 counter: ADAM10 inhibition, counter-screen for ADAM17 exosite hits. inhibition, % at 6.95 µM. recombinant ADAM10, EDANS/DABCYL FRET peptide cleavage, 3 h. hit rate 47% among 2,900. shares compounds with ADAM17 inh;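 active = mean inhibition over the triplicate runs exceeds the activity threshold set in the earlier primary screen, cut at about 20% in these data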;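 note: 0% = DMSO wells and 100% = marimastat wells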
ADAM17 confirm: human ADAM17 inhibition, confirmation | shares compounds with ADAM17 inh | recombinant ADAM17, EDANS/DABCYL QFRET peptide cleavage | inhibition, % at 6.95 µM | hit rate 65% among 2,900;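 active = mean inhibition across replicates above the hit cutoff set in the primary screen, cut at about 8.5% in these data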;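 note: 0% = DMSO wells and 100% = marimastat wells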
* hit, by the source's call; · = no result given.

SMILES | ADAM17 inh | SENP1 FRET inh | FAS TE block | ADAM10 inh | ADAM10 confirm | ADAM17 counter | ADAM10 counter | ADAM17 confirm
COC(=O)[C@]12C[C@H](CC(=O)NCCc3ccccc3OC)C(=O)N(Cc3ccc(Cl)cc3Cl)C1=C[C@H](COCc1ccccc1)O[C@@H]2C | -1.8 | · | · | 0.1 | · | · | · | ·
CCOC(=O)[C@@]12CCCC=C1N(CCc1ccc(Cl)cc1)C(=O)[C@H]2CC(=O)NCc1ccccc1 | 3.9 | · | · | 10.1 | · | · | · | ·
CCCCCCN1CCN(C2CN(Cc3cn(Cc4ccc(Cl)cc4)nn3)S(=O)(=O)C2)CC1 (configuration not stated) | 8.9* | 2.2 | 7.4 | 4.3 | · | · | -3.3 | 0.4
COC(=O)[C@]12C[C@H](CC(=O)NCc3cccs3)C(=O)N(Cc3ccc(Cl)cc3Cl)C1=C[C@H](C(C)(C)C)O[C@@H]2C | 4.3 | · | · | 4.3 | · | · | · | ·
CCCC(=O)OC12CCCN(C1)/C(=C/c1ccc(Cl)cc1)C2 (configuration not stated) | 1.2 | · | · | -3.8 | · | · | · | ·
CC(=O)Nc1ccc(NC(=O)Cn2nc([N+](=O)[O-])c(Br)c2C)cc1 | -2.0 | 4.5 | 3.8 | 2.6 | · | · | · | ·
COc1cc(/C=C2/CC/C(=C/c3ccc(O)c(OC)c3)C2=O)ccc1O | 4.1 | -38.6 | -4.6 | 10.4 | · | · | · | ·
CC(=O)c1cccc(NC(=O)c2cnn3c(C)cc(C)nc23)c1 | -3.0 | · | · | -6.5 | · | · | · | ·
CC[C@@]12C(=O)N(c3cccc(Cl)c3)C(=O)N1[C@H](c1cccc(C)c1)[C@@H]1C(=O)N(Cc3ccccc3)C(=O)[C@@H]12 | 3.6 | 1.3 | 16.8 | 7.0 | · | · | · | ·
Cc1ccc(C)c(NC(=O)CN2C(=O)CCSc3ccccc32)c1 | 5.8 | · | · | -5.1 | · | · | · | ·
COC(=O)C1CN(Cc2ccc(C)cc2)CCS(=O)(=O)N1Cc1cn(Cc2ccccc2)nn1 (configuration not stated) | -0.6 | · | · | 3.2 | · | · | · | ·
COC(=O)[C@]12C[C@H](CC(=O)NCCC(C)C)C(=O)N(Cc3cccc4ccccc34)C1=C[C@H](C(C)C)O[C@@H]2C1CC1 | 8.6* | · | · | 19.9* | 11.7 | 3.7 | 34.2* | 21.5*
Cc1noc(C)c1COc1ccc(C(=O)OCC(=O)Nc2ccc3ccccc3c2)cc1 | 8.8* | 0.8 | 26.0 | 20.5* | 8.7 | 2.7 | 32.9* | 19.2*
O=C1/C(=C\c2cccc(O)c2)SC(=S)N1Cc1ccccc1 | 8.8* | 3.7 | 14.3 | 10.3 | · | · | 13.1 | 5.8
Cc1ccccc1C(=O)Oc1cccc(Nc2ncnc3ccccc23)c1 | 1.6 | -0.5 | 12.8 | -5.4 | · | · | · | ·
CCC(C)[C@H](NC(=O)[C@@H]1CSC2c3ccccc3C(=O)N21)C(=O)NCC1CCCO1 (some centres not stated) | 11.6* | 5.2 | -3.2 | 0.5 | · | · | 7.2 | 2.7
Cc1cc(NC(=O)CSc2cc(Cl)ccc2Cl)n(-c2ccccc2)n1 | 9.2* | 2.5 | 11.4 | 17.5 | · | · | 5.1 | 3.9
Cc1ccc2nc(NC(=O)CN(C)S(=O)(=O)c3ccc(Br)s3)sc2c1 | 10.3* | -1.2 | 18.9 | 24.4* | 6.7 | 2.5 | 25.3* | 15.4*
CC(C)C1S/C(=N/N=C/c2cccs2)NC1=O (configuration not stated) | 9.4* | 2.1 | -5.0 | 28.6* | 1.1 | 0.4 | 8.1 | 4.8
COC(=O)[C@@]12CCCCN1[C@H](c1ccc(-c3ccc(OC)cc3)cc1)[C@@H]1C(=O)N(C)C(=O)[C@@H]12 | 0.4 | -10.1 | 49.6 | 3.7 | · | · | · | ·
CC(C)CN1C(=O)C[C@@]2(C(=O)N(C)c3ccc(NC(=O)c4cc(F)ccc4F)cc32)C1c1ccccc1 (some centres not stated) | -1.7 | · | · | 1.8 | · | · | · | ·
Cc1ccc(C)c(OCCC(=O)OCC(=O)Nc2cc(S(=O)(=O)N3CCCCC3)ccc2C)c1 | 10.6* | 1.2 | 15.3 | 25.3* | 6.3 | 2.1 | 45.5* | 20.7*
COc1ccc(NC(=O)CCOc2cc(C)ccc2C)cc1S(=O)(=O)N1CCCCC1 | 12.3* | 1.4 | 18.1 | 24.2* | 1.7 | 0.7 | 8.9 | 9.2*
CCC1CO/C(=C(\C(Cl)=C(Cl)Cl)[N+](=O)[O-])N1 (configuration not stated) | 12.9* | 1.4 | -0.8 | 33.0* | 15.6 | 5.5 | 30.4* | 17.3*
CC(=O)C1=C(C)N(Cc2ccc(F)cc2)C(=S)NC1c1ccc(Cl)cc1 (configuration not stated) | 3.4 | · | · | 12.9 | · | · | · | ·
SMILES | ADAM17 inh | SENP1 FRET inh | FAS TE block | ADAM10 inh | ADAM10 confirm | ADAM17 counter | ADAM10 counter | ADAM17 confirm
O=C(/C=C/c1ccc(Cl)cc1Cl)NCCSc1ccccc1 | 10.5* | -2.9 | 22.4 | 24.6* | 6.2 | 1.6 | 23.4* | 16.8*
CNC(=O)CSCc1cnn(-c2ccccc2)c1-n1cccc1 | 0.2 | 1.5 | -8.4 | -7.5 | · | · | · | ·
CCCCC[C@@H](C)N1C[C@@H](COCc2ccccc2)Oc2cc(N3CC[C@H](O)C3)ccc2S1(=O)=O | 9.1* | 0.5 | 17.5 | 22.3* | 10.8 | 2.8 | 34.3* | 17.5*
COc1cc(/C=C2/SC(=S)N(Cc3ccccc3)C2=O)ccc1O | 12.4* | -28.9 | 10.0 | 22.7* | 6.7 | 2.1 | 38.3* | 22.0*
CCN(CC)C(=O)CC[C@@H]1CC[C@]2(CCCN(Cc3cccc4ccccc34)C2)O1 | -0.2 | · | · | 2.8 | · | · | · | ·
O=C(O)c1nn(CCOc2cccc(Br)c2)c(=O)c2ccccc12 | 11.0* | 0.0 | 10.1 | 21.2* | 1.3 | 0.2 | 9.3 | 5.9
COc1ccc(C(CNC(=O)c2cccc(N(C)C)c2)N2CCCC2)cc1 (configuration not stated) | 9.4* | -4.6 | -1.2 | 2.0 | · | · | -40.8 | -3.3
O=C(NC1CCCCN(Cc2cccc(Cl)c2)C1=O)c1ccc2ccccc2c1 (configuration not stated) | 7.2 | · | · | 14.3 | · | · | · | ·
C[C@H]1[C@@H](NCC2CCCCC2)CC[C@@]23CCCN2C(=O)CCC[C@@H]13 | -3.2 | · | · | -1.3 | · | · | · | ·
Cc1cc2cc3c(cc2nc1SCC(=O)N1c2ccccc2CC1C)OCO3 (configuration not stated) | 0.7 | 1.2 | 23.9 | 2.1 | · | · | · | ·
CC(C)(C)c1nc(NC(=O)Nc2ccccc2)sc1Br | 10.7* | 0.8 | 24.7 | 19.6 | · | · | 35.0* | 21.1*
O[C@H](COc1cccc(Cl)c1)CN1CCC(C(O)(c2ccccc2)c2ccccc2)CC1 | 1.8 | · | · | 6.4 | · | · | · | ·
CCOC(=O)c1ccc(N/C(=N\S(=O)(=O)c2ccc(F)cc2F)c2ccccc2)cc1 | 11.8* | -0.1 | 22.9 | 30.2* | 3.1 | 0.6 | 27.4* | 17.6*
CCCC(=O)NC(c1ccccc1OC)c1ccc2cccnc2c1O (configuration not stated) | · | 2.2 | 4.2 | · | · | · | · | ·
COc1cc(C(=O)c2ccccc2)c(OC)cc1C(=O)Nc1ccc(O)cc1 | 14.8* | 2.2 | -5.2 | 29.9* | -1.2 | 0.5 | 0.1 | 2.9
